Laboratory results reported in paper PMC8809394 (Chemical Science, 2022).
Substitutions are numbered along the chain they refer to. Values joined by “and” are separate entries in the source; they are usually repeats but may differ in a detail not shown here. Identical values can stand only once.

What was measured:
[1] = target: T1, POPWT (prolyl oligopeptidase) (Pyrococcus furiosus, UniProt Q51714); test: Luminescence lifetime titration, cofactor binding to POPWT; conditions: for Kd: POPWT 0-300 μM, cofactor 5 μM, MQ H2O (+/- 0.5% ACN); for Δ lifetime (free vs. bound cofactor): non-covalent binding to POPWT
T1 sequence (Q51714 1-616): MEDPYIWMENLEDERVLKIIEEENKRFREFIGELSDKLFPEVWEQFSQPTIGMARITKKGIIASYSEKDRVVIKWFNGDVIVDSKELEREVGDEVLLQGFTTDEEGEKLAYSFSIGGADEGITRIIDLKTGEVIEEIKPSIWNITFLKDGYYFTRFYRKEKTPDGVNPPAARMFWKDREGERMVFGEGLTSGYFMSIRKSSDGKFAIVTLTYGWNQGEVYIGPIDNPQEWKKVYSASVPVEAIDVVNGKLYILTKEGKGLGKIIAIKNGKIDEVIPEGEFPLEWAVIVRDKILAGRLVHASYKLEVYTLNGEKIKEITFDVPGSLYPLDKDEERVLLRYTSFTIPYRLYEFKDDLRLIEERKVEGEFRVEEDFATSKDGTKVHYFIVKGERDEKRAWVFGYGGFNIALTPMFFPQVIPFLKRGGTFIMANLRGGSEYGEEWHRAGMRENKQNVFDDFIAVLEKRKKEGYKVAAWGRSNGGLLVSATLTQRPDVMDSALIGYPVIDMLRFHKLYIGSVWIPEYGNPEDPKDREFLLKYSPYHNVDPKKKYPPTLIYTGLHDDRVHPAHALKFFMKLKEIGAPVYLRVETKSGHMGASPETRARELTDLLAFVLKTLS
Summary of the method: (§1)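 Non-covalent binding is measured by luminescence lifetime titration of the Ru(Bpy)3 2+-type cofactor against Pyrococcus furiosus prolyl oligopeptidase scaffold variants. Kd comes from the titration. Δ lifetime is the lifetime difference between free and bound cofactor. Each plotted point is a single measurement. Error bars are standard deviations from single-exponential tail fitting of the decay data.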

[2] = target: T2, POPNeg (prolyl oligopeptidase variant) (Pyrococcus furiosus, UniProt Q51714, G99D/K255A/R198A/R338A/R55A/W142D/Y326D); test: Luminescence lifetime titration, cofactor binding to POPNeg; conditions: non-covalent binding to POPNeg
T2 sequence (Q51714 1-616 R55A/G99D/W142D/R198A/K255A/Y326D/R338A): T1 sequence (Q51714 1-616) with R55A, G99D, W142D, R198A, K255A, Y326D, R338A
Summary of the method: as §1

[3] = target: T3, POPNeut (prolyl oligopeptidase variant) (Pyrococcus furiosus, UniProt Q51714, G99A/K255A/R198A/R338A/R55A/W142A/Y326A); test: Luminescence lifetime titration, cofactor binding to POPNeut
T3 sequence (Q51714 1-616 R55A/G99A/W142A/R198A/K255A/Y326A/R338A): T1 sequence (Q51714 1-616) with R55A, G99A, W142A, R198A, K255A, Y326A, R338A
Summary of the method: as §1

[4] = deoxygenated acetonitrile ref 5,8; cited from earlier work
[5] = Luminescence lifetime; format: physicochemical; conditions: MQ H2O; λexc 450 nm, λem 620 nm; covalent ArMs 50 μM
[6] = target: BSA (Bos taurus, UniProt P02769); test: Luminescence lifetime titration with BSA; format: binding; conditions: 3a 5 μM, BSA in MQ H2O
BSA, sequence (P02769 25-607): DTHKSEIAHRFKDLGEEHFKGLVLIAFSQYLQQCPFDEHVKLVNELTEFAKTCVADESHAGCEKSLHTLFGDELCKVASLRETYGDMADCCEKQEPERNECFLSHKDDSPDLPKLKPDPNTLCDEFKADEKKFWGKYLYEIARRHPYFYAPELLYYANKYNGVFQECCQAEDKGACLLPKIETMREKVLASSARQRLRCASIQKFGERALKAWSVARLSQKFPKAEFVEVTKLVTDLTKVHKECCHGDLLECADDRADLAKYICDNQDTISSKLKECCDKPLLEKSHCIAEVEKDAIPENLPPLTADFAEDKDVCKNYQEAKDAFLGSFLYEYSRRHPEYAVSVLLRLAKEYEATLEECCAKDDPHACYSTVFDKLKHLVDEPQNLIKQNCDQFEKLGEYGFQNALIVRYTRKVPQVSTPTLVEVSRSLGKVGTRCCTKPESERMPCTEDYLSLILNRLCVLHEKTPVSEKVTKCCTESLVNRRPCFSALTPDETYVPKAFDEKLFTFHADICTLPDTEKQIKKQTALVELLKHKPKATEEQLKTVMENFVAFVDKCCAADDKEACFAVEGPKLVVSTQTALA

Structure (SMILES) | Kd [1] | Δ lifetime (free vs. bound cofactor) [1] [ns] | Δ lifetime (free vs. bound cofactor) [2] [ns] | Kd ([3]; POPNeut 0-300 μM, cofactor 5 μM, MQ H2O) | Δ lifetime (free vs. bound cofactor) ([3]; non-covalent binding to POPNeut) [ns] | luminescence lifetime [4] [ns] | Lifetime (luminescence) [5] [ns] | binding to BSA [6] | binding to BSA ([6]; listed as Ru(Bpy)3^2+)
O=C([O-])c1ccnc(-c2cc(C(=O)[O-])ccn2)c1.[Ru+2].c1ccc(-c2ccccn2)nc1.c1ccc(-c2ccccn2)nc1 [3d] | 30 µM and 29.5 µM | 35 | 125 | – | – | – | – | – | –
[Ru+2].c1ccc(-c2ccccn2)nc1.c1ccc(-c2ccccn2)nc1.c1ccc(-c2ccccn2)nc1 [3b] | 30 µM and 30.1 µM | 110 | – | – | – | – | – | – | –
[Cl-].[Cl-].[Ru+2].c1ccc(-c2ccccn2)nc1.c1ccc(-c2ccccn2)nc1.c1ccc(-c2ccccn2)nc1 [3a, Ru(Bpy)3^2+] | 28 µM and 28.3 µM | 96 | 183 | 1.7 µM and 1.65 µM | 166 | 930 | 573 | minimal non-specific binding affinity | negligible binding
